Source: ChEMBL document CHEMBL4613310, “Glycans Meet Sphingolipids: Structure-Based Design of Glycan Containing Analogues of a Sphingosine Kinase Inhibitor” (2020)
Calls of active or inactive are those of the source. The calls are words filed in the database; no cut-off is given here.

Legend:
[1] = tested on: C2C12; assay: (§1) Inhibition of TGFbeta1-induced fibrosis in mouse C2C12 cells assessed as reduction in alphaSMA protein expression level at 10 uM preincubated for 30 mins followed by TGFbeta1 addition and measured after 48 hrs by Western blot analysis; type: functional, cell-based
Method in brief: (§2)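 C2C12 myoblasts were seeded to 80% confluence. Cells received 10 μM inhibitor and 5.0 ng/mL TGFβ1, with inhibitor exposure of 30 min or 2 h. α-SMA and SMα22 were detected by Western blot with specific antibodies. Bands were quantified by densitometry and normalized to β-actin. Results are fold change over untreated control, mean ± SD of three independent experiments. Two-way ANOVA with Bonferroni post hoc test.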

[2] = tested on: C2C12; assay: Inhibition of TGFbeta1-induced fibrosis in mouse C2C12 cells assessed as reduction in SMalpha22 protein expression level at 10 uM preincubated for 30 mins followed by TGFbeta1 addition and measured after 48 hrs by Western blot analysis; type: functional, cell-based; method in brief: as §2
[3] = tested on: C2C12; assay: as §1, with “120” for “30”, “DAPI and rhodamine phalloidin staining based laser scanning confocal microscopic method relative to control” for “Western blot analysis”; type: functional
Method in brief: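 C2C12 cells were serum-starved for 24 h, preincubated 2 h with 10 μM inhibitor, then treated with 5.0 ng/mL TGFβ1 for 48 h. Confocal immunofluorescence used an anti-αSMA primary antibody with a fluorescein-conjugated anti-mouse secondary antibody. αSMA localization was assessed relative to F-actin microfilaments.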

[4] = tested on: C2C12; assay: Inhibition of TGFbeta1-induced fibrosis in mouse C2C12 cells preincubated for 2 hrs followed by TGFbeta1 addition and measured after 48 hrs by Western blot analysis relative to control
[5] = tested on: C2C12; assay: Inhibition of TGFbeta1-induced fibrosis in mouse C2C12 cells assessed as reduction in alphaSMA protein expression level at 10 uM preincubated for 30 mins followed by TGFbeta1 addition and measured after 48 hrs by Western blot analysis relative to control; type: functional; method in brief: as §2
[6] = tested on: C2C12; assay: Inhibition of TGFbeta1-induced fibrosis in mouse C2C12 cells assessed as reduction in SMalpha22 protein expression level at 10 uM preincubated for 2 hrs followed by TGFbeta1 addition and measured after 48 hrs by Western blot analysis; type: functional, cell-based; method in brief: as §2
[7] = tested on: C2C12; assay: Inhibition of TGFbeta1-induced fibrosis in mouse C2C12 cells assessed as reduction in caveolin3 protein expression level preincubated for 2 hrs followed by TGFbeta1 addition and measured after 48 hrs by Western blot analysis relative to control; type: functional

Compound	inhibition [1]	inhibition [2]	inhibition at 10 µM [3]	inhibition (INH) [4]	inhibition at 10 µM [5]	inhibition [6]	inhibition (INH) [7]
Cc1cc(CS(=O)(=O)c2ccccc2)cc(OCc2ccc(CN3CCC[C@@H]3CO)cc2)c1	Active	Active	100%	–	–	–	–
Cc1cc(CS(=O)(=O)c2ccccc2)cc(OCc2ccc(CO[C@@H]3O[C@H](CO)[C@@H](O)[C@H](O)[C@H]3O)cc2)c1	Active	Active	100%	100%	–	–	–
Cc1cc(CS(=O)(=O)c2ccccc2)cc(OCc2ccc(CO[C@@H]3O[C@H](CO)[C@H](O)[C@H](O)[C@H]3O)cc2)c1	inactive	inactive	–	–	–	–	–
CC(=O)OC[C@H]1O[C@@H](OCc2ccc(COc3cc(C)cc(CS(=O)(=O)c4ccccc4)c3)cc2)[C@H](OC(C)=O)[C@@H](OC(C)=O)[C@@H]1OC(C)=O	Active	Active	100%	–	100%	Active	100%
CC(=O)N[C@H]1[C@H](OCc2ccc(COc3cc(C)cc(CS(=O)(=O)c4ccccc4)c3)cc2)O[C@H](CO)[C@@H](O)[C@@H]1O	Active	–	–	–	–	–	–
